The values that follow come from ChEMBL document CHEMBL1156756, “4-Oxo-beta-lactams (azetidine-2,4-diones) are potent and selective inhibitors of human leukocyte elastase” (J Med Chem, 2010).

Series [1] deals with T1, Cathepsin G (Homo sapiens) (UniProt P08311).
T1 sequence (whole entry): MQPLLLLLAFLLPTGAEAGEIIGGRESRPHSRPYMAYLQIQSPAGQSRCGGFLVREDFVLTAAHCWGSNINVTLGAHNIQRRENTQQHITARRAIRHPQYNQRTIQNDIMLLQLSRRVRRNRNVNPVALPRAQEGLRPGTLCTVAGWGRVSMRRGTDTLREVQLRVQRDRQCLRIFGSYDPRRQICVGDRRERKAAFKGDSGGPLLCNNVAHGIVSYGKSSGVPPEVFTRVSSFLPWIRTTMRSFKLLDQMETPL
In words: Inhibition of human cathepsin G. In short, it runs like this: (§1)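 Cathepsin G stock (680 nM in 0.05 M acetate, pH 5.5) mixed at 25 °C with inhibitor in DMSO and Suc-Ala-Ala-Pro-Phe-p-nitroanilide (stock 42.5 mM in DMSO) in 0.1 M HEPES pH 7.5. A410 recorded continuously for 20 min. Progress curves fitted with slow-binding kinetics. Uninhibited controls ran linearly. Highest concentration tested 60 μM.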

Series [2] concerns the target T2, Papain (Carica papaya) (UniProt P00784).
T2 sequence (whole entry): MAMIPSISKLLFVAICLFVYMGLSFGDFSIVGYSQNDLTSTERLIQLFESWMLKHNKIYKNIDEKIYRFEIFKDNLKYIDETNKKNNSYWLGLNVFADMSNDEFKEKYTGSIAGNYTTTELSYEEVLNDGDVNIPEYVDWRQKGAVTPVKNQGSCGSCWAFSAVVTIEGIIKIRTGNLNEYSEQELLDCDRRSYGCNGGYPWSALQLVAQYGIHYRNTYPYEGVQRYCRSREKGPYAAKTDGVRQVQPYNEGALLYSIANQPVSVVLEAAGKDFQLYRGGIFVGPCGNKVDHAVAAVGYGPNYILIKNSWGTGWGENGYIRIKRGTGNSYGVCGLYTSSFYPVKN
In words: Inhibition of papaya papain at 60 uM. In outline:
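Incubation method. Activated papain was held with inhibitor at 25 °C in 50 mM potassium phosphate pH 7.0 with 2.5 mM EDTA. At intervals, aliquots were assayed with BAPA substrate (stock 10 mM in DMSO) in the same buffer, reading A410 for 4 min. Inhibitor-free controls were run in parallel.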

The target of series [3] is T3, Myeloblastin (Homo sapiens) (UniProt P24158).
T3 sequence (whole entry): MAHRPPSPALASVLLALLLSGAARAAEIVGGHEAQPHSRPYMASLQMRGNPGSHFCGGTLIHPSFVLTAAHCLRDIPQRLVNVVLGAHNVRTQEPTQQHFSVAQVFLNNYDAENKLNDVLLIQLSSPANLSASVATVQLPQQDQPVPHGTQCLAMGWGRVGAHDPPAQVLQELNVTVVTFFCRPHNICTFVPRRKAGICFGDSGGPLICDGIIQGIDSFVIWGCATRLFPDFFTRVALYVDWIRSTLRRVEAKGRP
Description: Inhibition of human proteinase 3 at 10 uM. In outline:
(§2)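 Proteinase 3 stock (325 nM in 0.05 M acetate pH 6, 150 mM NaCl) mixed at 25 °C with inhibitor in DMSO and MeOSuc-Ala-Ala-Pro-Val-p-nitroanilide (stock 50 mM in DMSO) in 0.1 M HEPES pH 7.2. A410 followed for 20 000 s. Progress curves fitted to slow-binding equations. Uninhibited controls ran linearly.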

Series [4] has as its target T3, Myeloblastin (Homo sapiens). Description: Inhibition of human proteinase 3. In outline: as §2
Series [5] concerns the target T1, Cathepsin G (Homo sapiens). Description: Inhibition of human cathepsin G at 60 uM. In outline: as §1
Series [6] concerns the target T3, Myeloblastin (Homo sapiens). In words: Inhibition of human proteinase 3 at 60 uM. In outline: as §2
The nature of series [7]: Stability in human plasma assessed as half life at pH 7.4.
The nature of series [8]: Chemical stability in phosphate buffer assessed as half life at pH 7.4. In kind it is physicochemical.

Activity calls are given as the source filed them. The rule behind the calls is not given here.

Regarding `CCCCC1(CC)C(=O)N(c2ccccc2)C1=O`, the Activity in series [1] turned out to be 47.3 M⁻¹ s⁻¹. The outcome in series [2] was inactive.
On to `CCC1(CC)C(=O)N(c2ccc(C#N)cc2)C1=O`, for which the Activity in series [1] amounted to 36.5 M⁻¹ s⁻¹. Further, the result in series [2] was inactive. In series [3], the inhibition (commonly the relative decrease from the control value, in per cent) was determined as 16%.
As for `CCC1(CC)C(=O)N(c2ccc(CSc3nnc(-c4ccccc4)o3)cc2)C1=O`, the Activity entry in series [4] (TDE = time-dependent effect) was “tde”.
As to `CC1(Cc2ccccc2)C(=O)N(c2ccccc2)C1=O`, the result in series [5] and in series [2] was inactive. The compound further registered an inhibition in series [6] of 22%.
Consider `CCOC(=O)CN1C(=O)C(CC)(CC)C1=O`, for which the Activity entry in series [4] (TDE = time-dependent effect) was “tde”.
On the same count and under the same terms, in the case of `CCC1(CC)C(=O)N(c2ccccc2CSc2nccn2C)C1=O` it was “tde”.
For `CCC1(CC)C(=O)N(c2ccc(CSc3nc4ccccc4o3)cc2)C1=O`, the result in series [5] and in series [2] was inactive. Also, the Activity in series [4] was determined as 29.6 M⁻¹ s⁻¹.
As for `CCC1(CC)C(=O)N(c2ccc(CSc3nc4ccccc4s3)nc2)C1=O`, the outcome in series [5] and in series [2] was inactive. In addition, the half-life – broadly, how long it takes for the measured level to halve – was 0.2 h in series [7] and 13 h in series [8]. In series [4], this compound showed an Activity of 4080 M⁻¹ s⁻¹.
For `CCC1(CC)C(=O)N(c2ccccc2C)C1=O`, in series [4] (TDE = time-dependent effect), the Activity entry is “tde”.
Regarding `CCC1(CC)C(=O)N(c2ccc(OC)cc2)C1=O`, the Activity entry in series [4] (TDE = time-dependent effect) is “tde”.
Same read-out and setting: in the case of `CCC1(CC(C)C)C(=O)N(c2ccccc2)C1=O` it was “tde”.
As to `CCC1(CC)C(=O)N(c2ccc(CSc3nc4cc(C(=O)O)ccc4o3)cc2)C1=O`, the result in series [5] and in series [2] was inactive. This compound displayed an Activity in series [4] of 689 M⁻¹ s⁻¹.
Regarding `CCC1(CC)C(=O)N(c2cccc3ccccc23)C1=O`, the Activity in series [1] was 35.6 M⁻¹ s⁻¹. Besides, the result in series [2] was inactive.
Take `CCC1(CC)C(=O)N(c2ccc(Cl)cc2)C1=O`: in series [4] (TDE = time-dependent effect), the Activity result was “tde”.
As to `CCC1(CC)C(=O)N(Cc2ccccc2)C1=O`, the Activity entry in series [4] (TDE = time-dependent effect) is “tde”.
`CCC1(CC)C(=O)N(c2ccc(CSc3nc4ccccc4s3)cc2)C1=O`: the half-life in series [7] was 0.4 h; in series [8], 10 h. The Activity entry in series [4] (TDE = time-dependent effect) is “tde”.
As for `CCC1(CC)C(=O)N(c2ccc(C)nc2)C1=O`, the Activity result in series [4] (TDE = time-dependent effect) was “tde”.
For `CCC1(CC)C(=O)N(c2ccc(C)cc2)C1=O`, in series [4] (TDE = time-dependent effect), the Activity entry was “tde”.
Consider `CCC1(CC)C(=O)N(c2ccccc2CSc2nc3ccccc3o2)C1=O`, for which the outcome in series [5] and in series [2] was inactive. For the same compound, the Activity in series [4] is 361 M⁻¹ s⁻¹.
In the case of `CC1(C)C(=O)N(Cc2ccccc2)C1=O`, the Activity entry in series [4] (TDE = time-dependent effect) was “tde”.
In the case of `CCC1(Cc2ccccc2)C(=O)N(c2ccccc2)C1=O`, the outcome in series [5] and in series [2] was inactive. This compound also registered an Activity in series [4] of 20.2 M⁻¹ s⁻¹.
In the case of `CC1(C)C(=O)N(c2ccc(Cl)cc2)C1=O`, the Activity entry in series [4] (TDE = time-dependent effect) was “tde”.
Consider `CCC1(CC)C(=O)N(c2ccccc2)C1=O`, for which, in series [4] (TDE = time-dependent effect), the Activity entry was “tde”.
Same read-out and setting: in the case of `CCC1(CC)C(=O)N(c2cccnc2)C1=O` it was “tde”; in that of `CC1(C)C(=O)N(c2ccccc2)C1=O`, “tde”.
On the same count and under the same terms, in the case of `CCC1(CC)C(=O)N(c2ccccc2CSc2nnc(-c3ccccc3)o2)C1=O` it was “tde”.
For `CCC1(CC)C(=O)N(c2ccc(CSc3ccccc3)cc2)C1=O`, the outcome in series [2] was inactive. Moreover, the Activity in series [4] came to 122 M⁻¹ s⁻¹.
In the case of `CCC1(CC)C(=O)N(c2ccccc2CSc2nc3ccccc3s2)C1=O`, the half-life in series [7] was 1.6 h; in series [8] it was 37 h. The Activity entry in series [4] (TDE = time-dependent effect) was “tde”.
